Experimental data from ChEMBL document CHEMBL3351625, “Ethyl 2-(benzylidene)-7-methyl-3-oxo-2,3-dihydro-5H-thiazolo[3,2-a]pyrimidine-6-carboxylate analogues as a new scaffold for protein kinase casein kinase 2 inhibitor” (Bioorg Med Chem, 2014).

Tests used:
[1] = target: 5'-AMP-activated protein kinase catalytic subunit alpha-1 (Homo sapiens) (UniProt Q13131); assay: Inhibition of human AMPKalpha1 assessed as residual activity at 10 uM by KinaseProfiler assay
Method in brief: (§1)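 Radioactive phosphorylation assays were run by an outsourced profiling service. Each of 31 human kinases was tested with inhibitor at 10 µM. Residual activity is expressed as a percentage of the mean activity in positive-control wells, which contained all reaction components except inhibitor plus DMSO as solvent control.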

[2] = target: 5'-AMP-activated protein kinase catalytic subunit alpha-2 (Homo sapiens) (UniProt P54646); assay: Inhibition of human AMPKalpha2 assessed as residual activity at 10 uM by KinaseProfiler assay; method in brief: as §1
[3] = target: T1, Mitogen-activated protein kinase kinase kinase kinase 2 (Homo sapiens) (UniProt Q12851); assay: Inhibition of human GCK assessed as residual activity at 10 uM by KinaseProfiler assay; method in brief: as §1
T1 sequence (whole entry): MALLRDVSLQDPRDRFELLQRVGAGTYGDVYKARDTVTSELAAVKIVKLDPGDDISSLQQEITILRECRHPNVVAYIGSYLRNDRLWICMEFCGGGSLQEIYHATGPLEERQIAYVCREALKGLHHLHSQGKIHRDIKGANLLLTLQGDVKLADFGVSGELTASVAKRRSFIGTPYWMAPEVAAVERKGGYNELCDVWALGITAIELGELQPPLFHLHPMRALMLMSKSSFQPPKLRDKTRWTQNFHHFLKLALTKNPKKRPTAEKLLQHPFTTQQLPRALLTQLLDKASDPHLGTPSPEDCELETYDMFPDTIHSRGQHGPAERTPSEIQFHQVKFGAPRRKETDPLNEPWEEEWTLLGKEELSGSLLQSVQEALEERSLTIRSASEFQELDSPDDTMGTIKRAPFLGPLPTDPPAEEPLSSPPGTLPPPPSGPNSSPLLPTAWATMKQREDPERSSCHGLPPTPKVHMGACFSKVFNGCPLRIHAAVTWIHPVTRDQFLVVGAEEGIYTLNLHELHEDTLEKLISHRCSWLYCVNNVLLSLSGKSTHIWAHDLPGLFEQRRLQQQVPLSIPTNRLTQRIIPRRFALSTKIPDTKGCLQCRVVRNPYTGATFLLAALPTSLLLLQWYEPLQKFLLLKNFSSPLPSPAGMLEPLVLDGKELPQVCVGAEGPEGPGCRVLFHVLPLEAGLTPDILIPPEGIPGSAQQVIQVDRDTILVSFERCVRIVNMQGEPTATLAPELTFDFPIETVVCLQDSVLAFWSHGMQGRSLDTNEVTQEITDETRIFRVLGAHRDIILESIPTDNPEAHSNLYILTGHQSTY

[4] = target: Mitogen-activated protein kinase 9 (Homo sapiens) (UniProt P45984); assay: Inhibition of human JNK2alpha2 assessed as residual activity at 10 uM by KinaseProfiler assay; method in brief: as §1
[5] = target: Mitogen-activated protein kinase 1 (Homo sapiens) (UniProt P28482); assay: Inhibition of human MAPK2 assessed as residual activity at 10 uM by KinaseProfiler assay; method in brief: as §1
[6] = target: MAP kinase-activated protein kinase 3 (Homo sapiens) (UniProt Q16644); assay: Inhibition of human MAPKAP-K3 assessed as residual activity at 10 uM by KinaseProfiler assay; method in brief: as §1
[7] = target: Ribosomal protein S6 kinase alpha-5 (Homo sapiens) (UniProt O75582); assay: Inhibition of human MSK1 assessed as residual activity at 10 uM by KinaseProfiler assay; method in brief: as §1
[8] = species on record: Homo sapiens; assay: Inhibition of human PKA assessed as residual activity at 10 uM by KinaseProfiler assay; method in brief: as §1
[9] = target: Protein kinase C alpha type (Homo sapiens) (UniProt P17252); assay: Inhibition of human PKCalpha assessed as residual activity at 10 uM by KinaseProfiler assay; method in brief: as §1
[10] = target: T2, MAP kinase-activated protein kinase 5 (Homo sapiens) (UniProt Q8IW41); assay: Inhibition of human PRAK assessed as residual activity at 10 uM by KinaseProfiler assay; method in brief: as §1
T2 sequence (whole entry): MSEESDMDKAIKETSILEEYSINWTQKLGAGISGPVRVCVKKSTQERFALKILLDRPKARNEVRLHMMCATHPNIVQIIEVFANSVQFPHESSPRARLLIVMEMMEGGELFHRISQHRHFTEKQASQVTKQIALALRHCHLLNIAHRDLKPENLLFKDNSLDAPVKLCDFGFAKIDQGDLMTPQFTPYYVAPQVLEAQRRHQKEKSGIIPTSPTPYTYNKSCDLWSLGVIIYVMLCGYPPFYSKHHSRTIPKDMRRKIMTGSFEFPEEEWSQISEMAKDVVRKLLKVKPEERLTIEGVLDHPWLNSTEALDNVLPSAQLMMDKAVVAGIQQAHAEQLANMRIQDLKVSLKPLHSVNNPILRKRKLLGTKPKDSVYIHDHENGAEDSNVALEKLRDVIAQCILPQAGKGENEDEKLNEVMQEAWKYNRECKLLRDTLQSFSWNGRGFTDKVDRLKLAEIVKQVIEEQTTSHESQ

[11] = target: Rho-associated protein kinase 2 (Homo sapiens) (UniProt O75116); assay: Inhibition of human ROCK2 assessed as residual activity at 10 uM by KinaseProfiler assay; method in brief: as §1
[12] = target: T3, Serine/threonine-protein kinase Sgk1 (Homo sapiens) (UniProt O00141); assay: Inhibition of human SGK assessed as residual activity at 10 uM by KinaseProfiler assay; method in brief: as §1
T3 sequence (whole entry): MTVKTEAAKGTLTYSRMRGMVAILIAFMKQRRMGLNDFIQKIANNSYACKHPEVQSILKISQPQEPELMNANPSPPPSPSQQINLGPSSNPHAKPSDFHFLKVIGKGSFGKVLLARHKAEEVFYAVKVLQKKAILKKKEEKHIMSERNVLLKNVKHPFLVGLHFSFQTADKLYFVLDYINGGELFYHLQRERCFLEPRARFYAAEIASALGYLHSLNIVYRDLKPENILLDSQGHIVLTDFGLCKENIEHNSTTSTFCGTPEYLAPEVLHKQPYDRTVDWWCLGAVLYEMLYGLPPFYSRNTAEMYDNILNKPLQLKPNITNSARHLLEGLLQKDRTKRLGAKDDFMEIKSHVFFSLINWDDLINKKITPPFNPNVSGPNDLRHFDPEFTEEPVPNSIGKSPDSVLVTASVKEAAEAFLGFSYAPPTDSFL

[13] = target: Dual specificity tyrosine-phosphorylation-regulated kinase 2 (Homo sapiens) (UniProt Q92630); assay: Inhibition of human DYRK2 assessed as residual activity at 10 uM by KinaseProfiler assay
Chain of Dual specificity tyrosine-phosphorylation-regulated kinase 2 (Homo sapiens) (Q92630 whole entry, looked up): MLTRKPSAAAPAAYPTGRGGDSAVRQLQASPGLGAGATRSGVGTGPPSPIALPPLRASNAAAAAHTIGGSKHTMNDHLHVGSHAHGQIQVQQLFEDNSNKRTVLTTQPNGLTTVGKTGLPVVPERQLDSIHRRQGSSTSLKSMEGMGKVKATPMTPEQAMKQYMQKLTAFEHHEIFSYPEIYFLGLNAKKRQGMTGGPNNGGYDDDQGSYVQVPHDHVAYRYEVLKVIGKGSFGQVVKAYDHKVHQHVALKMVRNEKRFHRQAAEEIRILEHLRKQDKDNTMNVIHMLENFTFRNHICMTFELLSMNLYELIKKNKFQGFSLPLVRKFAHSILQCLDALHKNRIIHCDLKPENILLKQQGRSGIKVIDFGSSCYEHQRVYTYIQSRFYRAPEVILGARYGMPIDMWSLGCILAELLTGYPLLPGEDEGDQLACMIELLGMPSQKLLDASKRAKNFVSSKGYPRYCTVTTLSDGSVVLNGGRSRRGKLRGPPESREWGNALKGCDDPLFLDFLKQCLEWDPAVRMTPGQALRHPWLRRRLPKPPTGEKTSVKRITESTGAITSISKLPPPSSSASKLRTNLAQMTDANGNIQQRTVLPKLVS

Chain of MAP kinase-activated protein kinase 3 (Homo sapiens) (Q16644 whole entry, looked up): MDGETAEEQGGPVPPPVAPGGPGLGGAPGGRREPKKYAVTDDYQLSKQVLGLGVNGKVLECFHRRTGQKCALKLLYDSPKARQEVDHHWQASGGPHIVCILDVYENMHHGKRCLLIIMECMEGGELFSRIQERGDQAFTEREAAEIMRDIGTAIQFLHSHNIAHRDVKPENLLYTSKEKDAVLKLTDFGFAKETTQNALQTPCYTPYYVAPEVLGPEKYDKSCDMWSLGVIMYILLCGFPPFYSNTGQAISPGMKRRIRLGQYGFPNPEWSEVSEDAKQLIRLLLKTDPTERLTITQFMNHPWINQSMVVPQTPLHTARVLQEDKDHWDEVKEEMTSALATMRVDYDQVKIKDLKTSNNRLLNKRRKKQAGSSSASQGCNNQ
Chain of Mitogen-activated protein kinase 9 (Homo sapiens) (P45984 whole entry, looked up): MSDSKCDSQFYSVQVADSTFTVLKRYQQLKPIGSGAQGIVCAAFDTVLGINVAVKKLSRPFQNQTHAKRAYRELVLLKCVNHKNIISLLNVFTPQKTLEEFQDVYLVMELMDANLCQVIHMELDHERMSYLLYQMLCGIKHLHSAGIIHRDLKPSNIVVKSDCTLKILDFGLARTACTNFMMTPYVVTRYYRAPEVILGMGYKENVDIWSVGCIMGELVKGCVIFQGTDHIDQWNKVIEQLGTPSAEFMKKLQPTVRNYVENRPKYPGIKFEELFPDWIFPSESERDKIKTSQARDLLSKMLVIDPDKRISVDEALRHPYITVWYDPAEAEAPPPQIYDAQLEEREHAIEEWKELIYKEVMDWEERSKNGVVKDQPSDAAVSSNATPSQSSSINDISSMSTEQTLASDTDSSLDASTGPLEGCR
Chain of Ribosomal protein S6 kinase alpha-5 (Homo sapiens) (O75582 whole entry, looked up): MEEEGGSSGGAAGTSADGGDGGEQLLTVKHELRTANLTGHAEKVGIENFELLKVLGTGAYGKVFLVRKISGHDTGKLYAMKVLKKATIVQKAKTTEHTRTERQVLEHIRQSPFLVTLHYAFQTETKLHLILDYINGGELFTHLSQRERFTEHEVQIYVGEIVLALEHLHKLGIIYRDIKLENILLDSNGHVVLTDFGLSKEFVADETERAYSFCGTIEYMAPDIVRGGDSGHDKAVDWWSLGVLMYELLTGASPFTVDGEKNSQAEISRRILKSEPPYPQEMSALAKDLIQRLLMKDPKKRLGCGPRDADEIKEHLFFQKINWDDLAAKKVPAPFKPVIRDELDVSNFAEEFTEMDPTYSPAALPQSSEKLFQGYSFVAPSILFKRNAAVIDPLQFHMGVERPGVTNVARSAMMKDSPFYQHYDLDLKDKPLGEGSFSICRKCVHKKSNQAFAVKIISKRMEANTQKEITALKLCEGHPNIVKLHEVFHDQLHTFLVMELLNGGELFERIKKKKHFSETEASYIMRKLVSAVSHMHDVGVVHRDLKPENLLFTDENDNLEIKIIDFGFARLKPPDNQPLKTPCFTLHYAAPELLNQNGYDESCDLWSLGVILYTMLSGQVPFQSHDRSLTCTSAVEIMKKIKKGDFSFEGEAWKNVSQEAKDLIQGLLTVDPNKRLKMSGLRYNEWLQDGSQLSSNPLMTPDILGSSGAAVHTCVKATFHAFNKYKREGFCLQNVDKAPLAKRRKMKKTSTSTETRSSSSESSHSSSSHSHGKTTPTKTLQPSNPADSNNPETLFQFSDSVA
Chain of Rho-associated protein kinase 2 (Homo sapiens) (O75116 whole entry, looked up): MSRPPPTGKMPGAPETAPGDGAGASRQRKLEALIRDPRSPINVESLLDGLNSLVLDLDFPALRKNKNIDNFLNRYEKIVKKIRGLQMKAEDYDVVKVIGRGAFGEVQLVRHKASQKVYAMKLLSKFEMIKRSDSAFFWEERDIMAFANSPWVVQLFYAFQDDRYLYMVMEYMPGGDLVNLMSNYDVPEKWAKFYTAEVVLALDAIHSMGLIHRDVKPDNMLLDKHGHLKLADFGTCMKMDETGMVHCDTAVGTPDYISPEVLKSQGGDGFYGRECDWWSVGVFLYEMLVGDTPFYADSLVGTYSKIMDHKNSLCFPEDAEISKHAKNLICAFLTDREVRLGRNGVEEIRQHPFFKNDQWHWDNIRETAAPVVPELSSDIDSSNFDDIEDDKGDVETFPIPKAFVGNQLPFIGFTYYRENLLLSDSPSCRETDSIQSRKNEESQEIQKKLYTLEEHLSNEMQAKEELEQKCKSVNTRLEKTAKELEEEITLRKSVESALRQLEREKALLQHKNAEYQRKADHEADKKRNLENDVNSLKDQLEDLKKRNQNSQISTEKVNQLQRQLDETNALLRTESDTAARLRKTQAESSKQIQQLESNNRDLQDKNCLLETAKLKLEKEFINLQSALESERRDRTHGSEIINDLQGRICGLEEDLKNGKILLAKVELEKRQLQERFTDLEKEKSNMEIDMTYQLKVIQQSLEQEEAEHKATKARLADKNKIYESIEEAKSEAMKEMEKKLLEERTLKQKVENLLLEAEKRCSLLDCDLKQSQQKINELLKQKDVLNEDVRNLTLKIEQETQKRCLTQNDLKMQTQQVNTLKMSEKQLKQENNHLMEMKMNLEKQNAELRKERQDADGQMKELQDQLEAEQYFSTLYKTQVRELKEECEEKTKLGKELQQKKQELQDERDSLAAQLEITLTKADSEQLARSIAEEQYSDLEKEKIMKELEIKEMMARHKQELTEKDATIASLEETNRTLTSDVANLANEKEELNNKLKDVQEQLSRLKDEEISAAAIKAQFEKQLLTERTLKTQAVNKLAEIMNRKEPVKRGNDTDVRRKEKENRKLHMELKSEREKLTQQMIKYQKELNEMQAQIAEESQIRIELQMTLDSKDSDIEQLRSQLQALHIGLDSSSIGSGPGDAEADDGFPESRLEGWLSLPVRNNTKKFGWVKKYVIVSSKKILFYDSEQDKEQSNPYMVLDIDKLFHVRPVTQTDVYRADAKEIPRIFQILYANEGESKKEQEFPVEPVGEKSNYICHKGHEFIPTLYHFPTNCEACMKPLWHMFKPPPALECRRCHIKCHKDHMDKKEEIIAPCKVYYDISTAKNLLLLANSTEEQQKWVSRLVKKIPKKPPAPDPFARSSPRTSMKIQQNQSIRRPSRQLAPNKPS
Chain of 5'-AMP-activated protein kinase catalytic subunit alpha-1 (Homo sapiens) (Q13131 whole entry, looked up): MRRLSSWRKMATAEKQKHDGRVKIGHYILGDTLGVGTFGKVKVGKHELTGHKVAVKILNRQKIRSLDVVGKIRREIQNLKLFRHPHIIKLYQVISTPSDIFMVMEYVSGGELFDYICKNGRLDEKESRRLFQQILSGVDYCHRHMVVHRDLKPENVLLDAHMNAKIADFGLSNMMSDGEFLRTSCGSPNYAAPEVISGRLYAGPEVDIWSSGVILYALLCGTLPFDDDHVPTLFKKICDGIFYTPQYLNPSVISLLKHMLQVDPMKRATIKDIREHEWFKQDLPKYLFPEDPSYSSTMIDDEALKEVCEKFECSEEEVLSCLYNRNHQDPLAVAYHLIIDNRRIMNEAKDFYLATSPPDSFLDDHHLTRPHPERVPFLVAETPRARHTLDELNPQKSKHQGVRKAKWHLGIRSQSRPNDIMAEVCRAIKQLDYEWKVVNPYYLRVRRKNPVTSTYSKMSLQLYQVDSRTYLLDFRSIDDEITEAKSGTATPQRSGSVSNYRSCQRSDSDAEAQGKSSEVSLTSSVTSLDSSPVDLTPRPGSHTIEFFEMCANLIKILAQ

**Q.** For `Brc1c(Br)c(Br)c2[nH]nnc2c1Br`, which Activity [1] is on record?
**A.** 75%

**Q.** And the Activity [2]?
**A.** 83%

**Q.** What about the Activity [3] of the same molecule?
**A.** 92%

**Q.** And the Activity [4]?
**A.** 50%

**Q.** What about the Activity [5] of the same molecule?
**A.** 104%

**Q.** What about the Activity [6] of the same molecule?
**A.** 95%

**Q.** What about the Activity [7] of the same molecule?
**A.** 66%

**Q.** What about the Activity [8] of the same molecule?
**A.** 109%

**Q.** What about the Activity [9] of the same molecule?
**A.** 106%

**Q.** And the Activity [10]?
**A.** 60%

**Q.** What about the Activity [11] of the same molecule?
**A.** 73%

**Q.** What about the Activity [12] of the same molecule?
**A.** 65%

**Q.** And the Activity [13]?
**A.** 2%

**Q.** For `CCOC(=O)C1=C(C)N=c2s/c(=C\c3ccc(O)c(O)c3)c(=O)n2C1c1ccc(Cl)cc1` (centres undefined), which Activity [1] is on record?
**A.** 82%

**Q.** And the Activity [2]?
**A.** 65%

**Q.** And the Activity [3]?
**A.** 87%

**Q.** And the Activity [4]?
**A.** 91%

**Q.** And the Activity [5]?
**A.** 85%

**Q.** And the Activity [6]?
**A.** 117%

**Q.** And the Activity [7]?
**A.** 127%

**Q.** And the Activity [8]?
**A.** 130%

**Q.** What about the Activity [9] of the same molecule?
**A.** 91%

**Q.** And the Activity [10]?
**A.** 36%

**Q.** What about the Activity [11] of the same molecule?
**A.** 89%

**Q.** And the Activity [12]?
**A.** 85%

**Q.** And the Activity [13]?
**A.** 14%

**Q.** With `CCOC(=O)C1=C(C)N=c2s/c(=C\c3cc(O)c(O)c(O)c3)c(=O)n2C1c1ccc(Cl)cc1` (centres undefined) as the molecule, how does the Activity [1] read?
**A.** 64%

**Q.** And the Activity [2]?
**A.** 48%

**Q.** And the Activity [3]?
**A.** 87%

**Q.** What about the Activity [4] of the same molecule?
**A.** 92%

**Q.** And the Activity [5]?
**A.** 87%

**Q.** What about the Activity [6] of the same molecule?
**A.** 122%

**Q.** What about the Activity [7] of the same molecule?
**A.** 124%

**Q.** What about the Activity [8] of the same molecule?
**A.** 92%

**Q.** And the Activity [9]?
**A.** 91%

**Q.** What about the Activity [10] of the same molecule?
**A.** 28%

**Q.** And the Activity [11]?
**A.** 108%

**Q.** What about the Activity [12] of the same molecule?
**A.** 61%

**Q.** And the Activity [13]?
**A.** 118%
